The record followed here is ChEMBL document CHEMBL3865799, “Synthesis of a series of novel dihydroartemisinin monomers and dimers containing chalcone as a linker and their anticancer activity” (Eur J Med Chem, 2016).

A short description of series [1]: Cytotoxicity against human PC3 cells assessed as cell growth inhibition at 0.5 uM after 48 hrs by MTT assay. The following applies: PC-3, 48 h, read-out: GI. It is filed as functional. In outline: (§1)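 Adherent lines at 70–75% confluence, grown at 37 °C in 5% CO2 with 10% FCS. Exposed 48 h to compound in DMSO (vehicle <0.2% v/v). MTT dye added 3 h before termination; formazan dissolved in DMSO, OD 570 nm with 620 nm reference. Growth inhibition expressed as % of untreated; IC50 taken from the dose series.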

Series [2] in a line: Cytotoxicity against human HL60 cells assessed as cell growth inhibition at 50 uM after 48 hrs by MTT assay. Type of series: functional. The following applies: HL-60, 48 h, read-out: GI. A digest of the protocol:
(§2)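 HL-60 suspension cells, 1.5 × 10^4 per well, grown at 37 °C in 5% CO2 with 10% FCS. Treated 48 h with compound in DMSO (vehicle <0.2% v/v). MTT added 3 h before the end. Formazan dissolved in DMSO and read at 570 nm (reference 620 nm). % growth inhibition computed against untreated cells; IC50 taken from the concentration series.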
For orientation: Tetrazolium dyes change colour on reduction, which living cells bring about.

Series [3] can be described thus: Cytotoxicity against human HL60 cells assessed as cell growth inhibition at 30 uM after 48 hrs by MTT assay. Type of series: functional. The following applies: HL-60, 48 h, read-out: GI. In outline:
as §2

Series [4] is described as follows: Cytotoxicity against human MIAPaCa2 cells assessed as cell growth inhibition at 30 uM after 48 hrs by MTT assay. The following applies: MIA PaCa-2, 48 h, read-out: GI. Type of series: functional. A digest of the protocol: as §1
Series [5] is described as follows: Cytotoxicity against human MIAPaCa2 cells assessed as cell growth inhibition at 50 uM after 48 hrs by MTT assay. It is filed as functional. The note with it: MIA PaCa-2, 48 h, read-out: GI. A digest of the protocol: as §1
Series [6] can be described thus: Cytotoxicity against human PC3 cells assessed as cell growth inhibition at 30 uM after 48 hrs by MTT assay. Type of series: functional. The note with it: PC-3, 48 h, read-out: GI. In outline:
as §1

A short description of series [7]: Cytotoxicity against human PC3 cells assessed as cell growth inhibition at 50 uM after 48 hrs by MTT assay. It is filed as functional. The note with it: PC-3, 48 h, read-out: GI. A digest of the protocol: as §1
Series [8] can be described thus: Cytotoxicity against human HepG2 cells assessed as cell growth inhibition at 30 uM after 48 hrs by MTT assay. It is filed as functional. The following applies: HepG2, 48 h, read-out: GI. In outline:
as §1

The nature of series [9]: Cytotoxicity against human HepG2 cells assessed as cell growth inhibition at 50 uM after 48 hrs by MTT assay. Type of series: functional. The following applies: HepG2, 48 h, read-out: GI. In outline:
as §1

A short description of series [10]: Cytotoxicity against human LS180 cells assessed as cell growth inhibition at 30 uM after 48 hrs by MTT assay. Type of series: functional. The following applies: LS180, 48 h, read-out: GI. In outline:
as §1

The nature of series [11]: Cytotoxicity against human LS180 cells assessed as cell growth inhibition at 50 uM after 48 hrs by MTT assay. The following applies: LS180, 48 h, read-out: GI. Type of series: functional. A digest of the protocol: as §1
Series [12] in a line: Cytotoxicity against human HL60 cells assessed as cell growth inhibition at 0.5 uM after 48 hrs by MTT assay. Type of series: functional. The note with it: HL-60, 48 h, read-out: GI. A digest of the protocol:
as §2

The nature of series [13]: Cytotoxicity against human HL60 cells assessed as cell growth inhibition at 1 uM after 48 hrs by MTT assay. Type of series: functional. The note with it: HL-60, 48 h, read-out: GI. In outline:
as §2

The nature of series [14]: Cytotoxicity against human HL60 cells assessed as cell growth inhibition at 10 uM after 48 hrs by MTT assay. Type of series: functional. The following applies: HL-60, 48 h, read-out: GI. A digest of the protocol: as §2
Series [15] can be described thus: Cytotoxicity against human HL60 cells assessed as cell growth inhibition after 48 hrs by MTT assay. Type of series: functional, cell-based. The note with it: HL-60, 48 h. In outline: as §2
Series [16] has as its system Vero. Nature of the series: Selectivity index, ratio of IC50 for African green monkey Vero cells to IC50 for human HL60 cells. It is filed as functional. A digest of the protocol: (§3)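 Suspension cells were seeded at 1.5 × 10^4 per well and adherent lines at 70–75% confluence, then exposed to a range of concentrations. MTT was added 3 h before the end, formazan dissolved in DMSO, and OD read at 570 nm (reference 620 nm). Growth inhibition was taken relative to untreated cells. IC50 came from the MTT data; SI = IC50 in Vero cells / IC50 in the tumour line.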

Series [17] in a line: Cytotoxicity against human MIAPaCa2 cells assessed as cell growth inhibition at 0.5 uM after 48 hrs by MTT assay. Type of series: functional. The note with it: MIA PaCa-2, 48 h, read-out: GI. In outline: as §1
Series [18] in a line: Cytotoxicity against human MIAPaCa2 cells assessed as cell growth inhibition at 1 uM after 48 hrs by MTT assay. Type of series: functional. The note with it: MIA PaCa-2, 48 h, read-out: GI. A digest of the protocol: as §1
A short description of series [19]: Cytotoxicity against human MIAPaCa2 cells assessed as cell growth inhibition at 10 uM after 48 hrs by MTT assay. The note with it: MIA PaCa-2, 48 h, read-out: GI. It is filed as functional. A digest of the protocol:
as §1

The nature of series [20]: Cytotoxicity against human MIAPaCa2 cells assessed as cell growth inhibition after 48 hrs by MTT assay. The following applies: MIA PaCa-2, 48 h. It is filed as functional, cell-based. A digest of the protocol: as §1
Series [21] deals with Vero. The series is described as follows: Selectivity index, ratio of IC50 for African green monkey Vero cells to IC50 for human MIAPaCa2 cells. Type of series: functional. A digest of the protocol: as §3
A short description of series [22]: Cytotoxicity against human PC3 cells assessed as cell growth inhibition at 1 uM after 48 hrs by MTT assay. Type of series: functional. The following applies: PC-3, 48 h, read-out: GI. A digest of the protocol:
as §1

Series [23] in a line: Cytotoxicity against human PC3 cells assessed as cell growth inhibition at 10 uM after 48 hrs by MTT assay. Type of series: functional. The note with it: PC-3, 48 h, read-out: GI. A digest of the protocol: as §1
Series [24] can be described thus: Cytotoxicity against human PC3 cells assessed as cell growth inhibition after 48 hrs by MTT assay. The following applies: PC-3, 48 h. Type of series: functional, cell-based. In outline:
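Exposed 48 h to compound in DMSO (vehicle <0.2% v/v). MTT dye added 3 h before termination; formazan dissolved in DMSO, OD 570 nm with 620 nm reference. Growth inhibition expressed as % of untreated; IC50 taken from the dose series.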

The subject of series [25] is Vero. Nature of the series: Selectivity index, ratio of IC50 for African green monkey Vero cells to IC50 for human PC3 cells. It is filed as functional. In outline:
as §3

The nature of series [26]: Cytotoxicity against human HepG2 cells assessed as cell growth inhibition at 0.5 uM after 48 hrs by MTT assay. Type of series: functional. The note with it: HepG2, 48 h, read-out: GI. In outline:
as §1

Series [27] can be described thus: Cytotoxicity against human HepG2 cells assessed as cell growth inhibition at 1 uM after 48 hrs by MTT assay. It is filed as functional. The following applies: HepG2, 48 h, read-out: GI. In outline: as §1
Series [28] in a line: Cytotoxicity against human HepG2 cells assessed as cell growth inhibition at 10 uM after 48 hrs by MTT assay. Type of series: functional. The following applies: HepG2, 48 h, read-out: GI. A digest of the protocol:
as §1

Series [29] can be described thus: Cytotoxicity against human HepG2 cells assessed as cell growth inhibition after 48 hrs by MTT assay. Type of series: functional, cell-based. The following applies: HepG2, 48 h. In outline: as §1
The test system of another series is HepG2. The series is described as follows: Selectivity index, ratio of IC50 for African green monkey Vero cells to IC50 for human HepG2 cells. Type of series: functional. In outline: as §3
Series [30] in a line: Cytotoxicity against human LS180 cells assessed as cell growth inhibition at 0.5 uM after 48 hrs by MTT assay. It is filed as functional. The note with it: LS180, 48 h, read-out: GI. In outline:
as §1

Series [31] is described as follows: Cytotoxicity against human LS180 cells assessed as cell growth inhibition at 1 uM after 48 hrs by MTT assay. Type of series: functional. The note with it: LS180, 48 h, read-out: GI. In outline: as §1
Series [32] in a line: Cytotoxicity against human LS180 cells assessed as cell growth inhibition at 10 uM after 48 hrs by MTT assay. It is filed as functional. The following applies: LS180, 48 h, read-out: GI. In outline:
as §1

The nature of series [33]: Cytotoxicity against human LS180 cells assessed as cell growth inhibition after 48 hrs by MTT assay. It is filed as functional, cell-based. The following applies: LS180, 48 h. A digest of the protocol:
as §1

Series [34] in a line: Selectivity index, ratio of IC50 for African green monkey Vero cells to IC50 for human LS180 cells. It is filed as functional. A digest of the protocol:
as §3

The nature of series [35]: Lipophilicity, log P of the compound. The following applies: octanol/water. It is filed as physicochemical.
A short description of series [36]: Aqueous solubility of the compound at pH 7. It is filed as physicochemical.

Where only a bound is given, the exact number is not on record here.

The term IC50 denotes the point on the concentration scale where inhibition reaches its midpoint. Broadly, the logP is the decadic logarithm of the partition coefficient of the neutral form, usually between octanol and water. As usually defined, the solubility is how much of the substance goes into solution per volume. As for `C[C@H]1[C@@H](OCCOc2ccc(/C=C/C(=O)c3ccco3)cc2)O[C@@H]2O[C@@]3(C)CC[C@H]4[C@H](C)CC[C@@H]1[C@@]24OO3`, the inhibition of growth at 0.5 µM in series [1] was 15.1%; in series [12], 38%; in series [17], 18.4%; in series [26] it was 1%; in series [30] it was 20%. For the same molecule, the inhibition of growth at 50 µM is 91.7% in series [2]; 77.5% in [5]; 69.4% in [7]; 26.9 to 42.6% in series [9]; 28.3% in series [11]. In addition, the inhibition of growth at 30 µM in [3] is 89.1%; in series [4], 39.8 to 67.3%; in [6] it was 55.1 to 58.1%; in series [8], 25.2 to 67.3%; in [10] it was 26.9%. Further, the inhibition of growth at 1 µM turned out to be 57.5% in series [13]; 19.1% in series [18]; 15.8% in [22]; 14.7% in [27]; 25.7% in series [31]. The inhibition of growth at 10 µM in series [14] is 87.4%; in series [19] it was 26.2%; in series [23], 43.4%; in series [28], 24.8%; in series [32] it was 26.9%. For the same molecule, the IC50 in [15] was 700 nM; in series [20] it was > 50 µM; in series [24], 24 µM; in series [29] it was 22 µM; in series [33] it was > 50 µM. Besides, the “Ratio IC50” value is given as 90 with Vero [16]; 59 in the series with Vero [21]; 94 with Vero [25]; 68 with HepG2; >200 in series [34]. The logP in series [35] fell in the range of 5.34 to 7.45. In series [36], the solubility is < 10 µg/mL.
As for `CCOc1cc(/C=C/C(=O)c2ccc(OCCO[C@H]3O[C@@H]4O[C@@]5(C)CC[C@H]6[C@H](C)CC[C@@H]([C@H]3C)[C@@]46OO5)cc2)ccc1O`, the inhibition of growth at 50 µM in [2] is 84.1%; in [5], 49.8%; in series [7] it was 58.9%; in [9], 28.2%; in [11], 36.3%. The inhibition of growth at 30 µM in series [3] stood at 80.8%; in series [4], 49.4%; in series [6], 55.1%; in series [8], 25.5%; in [10], 27.4%. In series [35], this molecule displayed a lipophilicity (logP) of 5.34 to 7.45. Besides, the solubility in series [36] was < 10 µg/mL.
Turning to `C[C@H]1[C@@H](OCCOc2ccc(/C=C/C(=O)c3ccc(Cl)cc3)cc2)O[C@@H]2O[C@@]3(C)CC[C@H]4[C@H](C)CC[C@@H]1[C@@]24OO3`, the inhibition of growth at 50 µM in series [2] was 93.2%; in [5], 62.8%; in series [7], 41.8%; in [9], 25.1%; in series [11] it was 45.6%. Further, the inhibition of growth at 30 µM in [3] came out at 89.4%; in [4] it was 54.4%; in series [6], 38.7%; in series [8] it was 19.7%; in series [10], 42.1%. Besides, the logP in series [35] lay within 5.34 to 7.45. The solubility in series [36] was < 10 µg/mL.
